This is one part of a sample in which hits are shown more often than they occur.
Cl transport mod = KCC2 (human) Cl- transport modulation. KCC2 cells, thallium flux FluoZin-2 fluorescence. Q9H2X9. B-score of Tl+ flux slope (higher = more flux/activation; lower = inhibition) at 10 µM. 2.2% of 190,000 active;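 active = thallium flux slope and its plate-corrected score both differing from the plate sample mean at a set confidence after two filtering rounds, in either direction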;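 note: slope of fluorescence scaled to starting intensity during 10 to 20 s after thallium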
Dynein transport = dynein cargo transport inhibition; z-score, hits read low; 3617.4 mouse cells, GR-EGFP nuclear translocation imaging; test concentration mostly 20 µM; stimulated with dexamethasone, 1 µM; hits give low values; 0.47% of 220,000 active; AID 1381;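 active = plate z-score of nuclear minus cytoplasmic receptor signal below a set negative limit, without overly bright fluorescence or cell loss, cut at about -3.5 in these data, passing the limit was not always enough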;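 note: z-score of nuclear minus cytoplasmic ring GR-EGFP intensity difference per well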
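Also added: dexamethasone, 1.0 µM final. Medium: tet-free, stripped-serum medium. Detection: fixed, Hoechst-stained cells imaged at 10x for EGFP. Read-out: nuclear-to-cytoplasmic GR-EGFP distribution per well. Times: induction 48 h, compound 1 h, agonist 30 min.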
V-ATPase pHluor = yeast V-ATPase proton transport regulation by pHLuorin; response, % at 10 µM; S. cerevisiae, pHLuorin cytosolic pH fluorescence; 0.37% of 350,000 active; AID 504577; in the data active = response mostly above about 7.3%, no sharp cut-off; inactive = mostly below about 5.4%; note: actives read high
ABCB6 inh MLPCN = inhibitors of human ABC transporter ABCB6; fluorescence ratio to DMSO, % at 10 µM; 0.19% of 360,000 active; Q9NP58; AID 602162; K562-ABCB6 porphyrin accumulation, flow cytometry, 1 h; hits give low values;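 active = fluorescence ratio to DMSO below 75%, the collection mean minus 3 SD; inconclusive = too few cells collected in the well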;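 note: signal is porphyrin accumulated inside mitochondria; lower ratio means ABCB6 inhibition with less porphyrin fluorescence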
p-CIP stab down = lowers stability of the mouse p/CIP coactivator protein | Q05BA5 | 0.01% of 290,000 active | decrease of EGFP signal, % at 10 µM | F442A p/CIP-EGFP cells, EGFP fluorescence, 16 h;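 active = EGFP signal decrease of at least 30% at 10 µM or well 3 SD below plate mean, unless failing retest; inactive = the rest, including hits failing retest or dose response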
Target sequence (Q05BA5 1-1403): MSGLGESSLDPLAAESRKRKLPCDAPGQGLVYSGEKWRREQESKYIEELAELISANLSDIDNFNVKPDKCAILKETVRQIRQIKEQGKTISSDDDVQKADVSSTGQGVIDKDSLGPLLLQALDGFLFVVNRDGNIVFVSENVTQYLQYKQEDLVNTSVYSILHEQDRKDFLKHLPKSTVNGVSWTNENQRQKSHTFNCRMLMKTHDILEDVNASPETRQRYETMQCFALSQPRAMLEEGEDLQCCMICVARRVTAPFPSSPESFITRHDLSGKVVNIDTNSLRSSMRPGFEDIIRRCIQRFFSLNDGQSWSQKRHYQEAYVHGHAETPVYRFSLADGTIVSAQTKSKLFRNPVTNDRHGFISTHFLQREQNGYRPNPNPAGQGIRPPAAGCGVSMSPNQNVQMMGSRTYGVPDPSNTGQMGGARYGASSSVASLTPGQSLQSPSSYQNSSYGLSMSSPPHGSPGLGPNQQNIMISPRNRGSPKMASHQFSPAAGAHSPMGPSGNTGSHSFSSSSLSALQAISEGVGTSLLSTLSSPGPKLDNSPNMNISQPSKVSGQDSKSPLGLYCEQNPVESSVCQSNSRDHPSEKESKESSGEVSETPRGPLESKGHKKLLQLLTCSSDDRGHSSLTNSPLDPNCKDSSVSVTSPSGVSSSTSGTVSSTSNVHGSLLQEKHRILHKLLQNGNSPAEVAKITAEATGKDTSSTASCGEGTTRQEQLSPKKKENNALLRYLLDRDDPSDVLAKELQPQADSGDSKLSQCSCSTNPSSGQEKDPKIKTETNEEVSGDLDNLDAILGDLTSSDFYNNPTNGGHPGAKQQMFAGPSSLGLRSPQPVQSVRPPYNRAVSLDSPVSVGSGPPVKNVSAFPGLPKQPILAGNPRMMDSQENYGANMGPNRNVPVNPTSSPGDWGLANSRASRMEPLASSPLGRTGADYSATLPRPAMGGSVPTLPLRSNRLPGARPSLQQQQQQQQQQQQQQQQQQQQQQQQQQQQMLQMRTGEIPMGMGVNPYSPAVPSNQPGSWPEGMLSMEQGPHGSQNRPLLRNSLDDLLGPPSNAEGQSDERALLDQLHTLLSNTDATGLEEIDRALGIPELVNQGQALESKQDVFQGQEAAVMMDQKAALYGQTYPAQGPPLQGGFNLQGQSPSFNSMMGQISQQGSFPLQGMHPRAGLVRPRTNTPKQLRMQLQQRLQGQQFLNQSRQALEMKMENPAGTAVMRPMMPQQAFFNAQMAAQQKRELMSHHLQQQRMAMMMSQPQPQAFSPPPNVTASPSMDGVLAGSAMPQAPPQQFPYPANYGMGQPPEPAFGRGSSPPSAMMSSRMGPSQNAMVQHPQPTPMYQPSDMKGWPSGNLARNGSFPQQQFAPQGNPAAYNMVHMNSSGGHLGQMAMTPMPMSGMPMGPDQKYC
KCC2 secondary = confirmation of human KCC2 transport modulators. normalised thallium flux (F/F0 slope) at 10 µM. AID 1713. HEK293-KCC2, thallium flux, FluoZin2 fluorescence; hits give high values. 15% of 3,700 active. shares compounds with Cl transport mod;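 active = thallium flux slope above the same plate's solvent-only control mean plus 3 SD; inconclusive = the two replicate wells disagree; inactive = no significant difference from solvent-only control wells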
KCC2 bumet counter = thallium flux persisting under bumetanide in KCC2 cells, counter-screen secondary assay; shares compounds with Cl transport mod; HEK293-KCC2 + bumetanide/ouabain, thallium flux FluoZin2; hits give high values; normalized thallium flux at 10 µM; 49% of 3,700 active; AID 1714;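 active = thallium entry rate above the same plate's blocked-transporter control wells by more than 3 SD; inconclusive = the two repeat wells disagree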;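 note: raw slope of fluorescence over initial fluorescence between 10 and 20 s after thallium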
KCC2 sec2 = KCC2 (human) modulation, second secondary assay; shares compounds with Cl transport mod; 23% of 3,700 active; AID 1715; normalized thallium flux at 10 µM; HEK293-KCC2, thallium flux FluoZin2 fluorescence; actives lie on both sides; F/F0 rise rate, 10–20 s post-thallium;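 active = thallium flux slope more than 3 SD above or below the plate's solvent-only control mean, mostly below; inconclusive = the two repeat wells disagreed; inactive = no significant shift from solvent-only controls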
HEK counter1 = acts in parental HEK cells, KCC2 counter-screen. shares compounds with Cl transport mod. AID 1716. 46% of 3,700 active. HEK293 parental cells, thallium flux FluoZin2, ouabain; baseline-ratio fluorescence slope, 10–20 s after thallium. thallium flux rate (normalised fluorescence) at 10 µM;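 active = thallium flux rate significantly above the same plate's solvent-only control wells, beyond their mean plus 3 SD; inconclusive = the two replicate wells gave conflicting results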
KCC2 ouabain = confirmation of human KCC2 modulators with ouabain; shares compounds with Cl transport mod; HEK293-KCC2, thallium flux FluoZin2 fluorescence; bidirectional: low = inhibitor, high = activator; raw Tl+ flux slope (below DMSO = inhibition, above = activation) at 10 µM; 48% of 3,700 active; AID 1717;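 active = thallium flux slope beyond 3 SD from same-plate DMSO control mean in most replicates, usually higher, sometimes lower; inconclusive = repeat tests gave conflicting results; inactive = no significant difference from controls in most replicates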;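 note: slope of initial-normalized fluorescence between seconds 10 and 20 after thallium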
HEK293 Tl flux2 = acts in parental HEK cells, second KCC2 counter-screen; shares compounds with Cl transport mod; HEK293 parental, thallium flux FluoZin-2 fluorescence slope; thallium flux slope at 10 µM; 33% of 3,700 active; AID 1718;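 active = thallium flux slope above the same plate's solvent-control mean plus 3 SD in both duplicate wells; inconclusive = duplicate wells that disagreed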;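 note: run without ouabain in cells lacking the KCC2 cotransporter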
Large screens that a line does not name were inactive (follow-up assays come after a bar, where shown).

CC(C)C(=O)Nc1nnc(SCC(=O)NCc2ccco2)s1	none
COc1cccc(C2Oc3ccccc3C3CC(c4cccs4)=NN32)c1 (stereo not drawn)	Cl transport mod 6.5 | KCC2 secondary inactive | KCC2 bumet counter 0.0192 | KCC2 sec2 inactive | HEK counter1 0.0128 | KCC2 ouabain inactive | HEK293 Tl flux2 0.0159
COc1ccc(-n2nc3c(c2NC(=O)c2ccc(Br)o2)CS(=O)(=O)C3)cc1	none (no result: Cl transport mod, Dynein transport)
Cc1cccc(OCCc2nnc(N)s2)c1C	Cl transport mod -5.9 | KCC2 secondary inactive | KCC2 bumet counter inactive | KCC2 sec2 0.026 | HEK counter1 inactive | KCC2 ouabain inconclusive | HEK293 Tl flux2 inactive
C(=N\N1CCN(Cc2ccccc2)CC1)/c1ccccc1	none
S=c1nc[nH]c2c1sc1nc(N3CCOCC3)c3c(c12)CCCC3	Cl transport mod 67 | KCC2 secondary 0.0094 | KCC2 bumet counter 0.089 | KCC2 sec2 0.069 | HEK counter1 0.082 | KCC2 ouabain 0.074 | HEK293 Tl flux2 0.062
O=C(/C=C/c1ccccc1Cl)c1ccc(O)cc1	none
O=C(NNC(=O)c1ccc(Oc2ccc(C3SCCS3)cc2)o1)c1ccc(Cl)cc1	Cl transport mod 5.4 | KCC2 secondary inactive | KCC2 bumet counter 0.026 | KCC2 sec2 inactive | HEK counter1 0.01 | KCC2 ouabain 0.032 | HEK293 Tl flux2 0.01
c1cc2c(cc1-c1csc(NNC3=NCCCCC3)n1)OCCO2	Cl transport mod 3.6 (no result: V-ATPase pHluor, ABCB6 inh MLPCN) | KCC2 secondary inactive | KCC2 bumet counter inactive | KCC2 sec2 inactive | HEK counter1 inactive | KCC2 ouabain inactive | HEK293 Tl flux2 inactive
O=C(Cc1csc(-c2ccccc2)n1)NCc1cccs1	Cl transport mod -4.6 | KCC2 secondary inactive | KCC2 bumet counter inactive | KCC2 sec2 inconclusive | HEK counter1 inconclusive | KCC2 ouabain 0.013 | HEK293 Tl flux2 inactive
Cc1cccc(NC(=O)CSc2n[nH]c(-c3cccnc3)n2)c1	none (no result: Cl transport mod, Dynein transport)
O=C(NN=C(Cc1ccccc1)Cc1ccccc1)c1ccccc1O	Cl transport mod 23 | KCC2 secondary inconclusive | KCC2 bumet counter 0.062 | KCC2 sec2 0.05 | HEK counter1 0.037 | KCC2 ouabain 0.049 | HEK293 Tl flux2 0.031
COc1cc2c(cc1OC)C(C)N(C(=S)NC(=O)c1ccccc1)CC2 (stereo not drawn)	Cl transport mod 21 | KCC2 secondary inconclusive | KCC2 bumet counter 0.062 | KCC2 sec2 0.043 | HEK counter1 0.041 | KCC2 ouabain 0.049 | HEK293 Tl flux2 0.029
COCCNC(=O)C1(C)CCN(C(=O)c2cccnc2Oc2ccccc2)C1 (stereo not drawn)	none (no result: Cl transport mod, Dynein transport, V-ATPase pHluor, p-CIP stab down)
Cc1ccc(OCc2cc(C(=O)NCc3cn4ccccc4n3)no2)cc1C	none (no result: Cl transport mod, Dynein transport)
CC(C)CCn1c(COc2ccccc2)n[nH]c1=S	Cl transport mod 6.2 | KCC2 secondary inactive | KCC2 bumet counter 0.03 | KCC2 sec2 inactive | HEK counter1 0.014 | KCC2 ouabain inactive | HEK293 Tl flux2 0.011
c1ccc(-c2cc3nc(NCc4cccs4)nc(NCc4ccc5occc5c4)c3s2)cc1	none (no result: Cl transport mod, Dynein transport, V-ATPase pHluor, p-CIP stab down)
COc1ccc(C(=O)/C=C/C(=O)N(Cc2ccccc2OC)C(C(=O)NC2CCCCC2)c2ccncc2)c(O)c1 (stereo not drawn)	none
O=C(CN1C(=O)C(=O)N(C2CCCC2)C1=O)Nc1ccc(OC(F)F)cc1	none (no result: Cl transport mod, Dynein transport, p-CIP stab down)
CC(C)(C)S(=O)(=O)c1cnc2c(-c3ccc(Cl)cc3)cnn2c1N	none
O=C(O)CCC(=O)OCCN(Cc1ccc(Oc2ccc([N+](=O)[O-])cc2)cc1)C(=O)C(Cl)Cl	none (no result: Cl transport mod, Dynein transport, p-CIP stab down)
Cc1ccccc1OCC(=O)NNC(=O)C1CC(=O)N(c2ccc3c(c2)OCCO3)C1 (stereo not drawn)	none (no result: Cl transport mod, Dynein transport, p-CIP stab down)
O=[N+]([O-])c1ccc(N2CCN(c3ccc(Cl)nn3)CC2)c(Cl)c1	none (no result: Cl transport mod)
Cc1ccc(S(=O)(=O)Cn2nnnc2C(CC(C)C)N2CCN(C3CCCC3)CC2)cc1 (stereo not drawn)	none (no result: Cl transport mod, Dynein transport)
Cc1ccc(S(=O)(=O)N(CC(=O)NCCSCc2ccco2)c2ccc(F)cc2)cc1	Cl transport mod -4.26 (no result: V-ATPase pHluor, ABCB6 inh MLPCN) | KCC2 secondary inactive | KCC2 bumet counter inactive | KCC2 sec2 inactive | HEK counter1 inactive | KCC2 ouabain 0.0159 | HEK293 Tl flux2 inactive
Cc1ccc(S(=O)(=O)NCc2nnnn2-c2ccc(F)cc2)cc1	none (no result: Cl transport mod, Dynein transport, p-CIP stab down)
Cc1ccc(/C=N/n2c(-c3ccc(Cl)cc3)n[nH]c2=S)o1	Cl transport mod 7.94 | KCC2 secondary 0.0157 | KCC2 bumet counter 0.0349 | KCC2 sec2 inactive | HEK counter1 0.0115 | KCC2 ouabain inactive | HEK293 Tl flux2 inconclusive
O=C(Cn1nnc(-c2ccccc2-n2cnnn2)n1)NCc1ccccc1	Cl transport mod -4 | KCC2 secondary inactive | KCC2 bumet counter inactive | KCC2 sec2 inconclusive | HEK counter1 inactive | KCC2 ouabain inactive | HEK293 Tl flux2 inactive
Cc1cccc(Cc2cnc(N3C(=N)SC(C)C3=O)s2)c1 (stereo not drawn)	Cl transport mod 6 | KCC2 secondary 0.017 | KCC2 bumet counter 0.068 | KCC2 sec2 inactive | HEK counter1 0.029 | KCC2 ouabain 0.04 | HEK293 Tl flux2 0.014
Cc1noc(C)c1CSCC(=O)OCC(=O)NC1CCCCC1	none (no result: Cl transport mod) | KCC2 secondary inactive | KCC2 bumet counter inconclusive | KCC2 sec2 inactive | HEK counter1 inactive | KCC2 ouabain inactive | HEK293 Tl flux2 inactive
Cc1ccccc1NC1=NC(=S)N(c2ccccc2)C12CCCCC2	Cl transport mod 57 | KCC2 secondary 0.025 | KCC2 bumet counter 0.16 | KCC2 sec2 0.043 | HEK counter1 0.078 | KCC2 ouabain 0.11 | HEK293 Tl flux2 0.022
ON=C(c1ccccc1)c1ccc2c3c(cccc13)CC2	none (no result: Cl transport mod, Dynein transport, p-CIP stab down)
O=C(NCCc1csc(-c2ccccc2)n1)c1cccs1	none (no result: Cl transport mod) | KCC2 secondary inactive | KCC2 bumet counter inactive | KCC2 sec2 0.023 | HEK counter1 inactive | KCC2 ouabain 0.014 | HEK293 Tl flux2 inactive
Cc1nc2ccccc2c2c1C(=O)N(C1CCCCCCC1)C2=O	Cl transport mod -4.83 | KCC2 secondary inactive | KCC2 bumet counter inconclusive | KCC2 sec2 inactive | HEK counter1 inactive | KCC2 ouabain inactive | HEK293 Tl flux2 inactive

Screening data deposited in PubChem BioAssay by several laboratories.
